Our source for the Activity, %max and T1/2 values is ChEMBL document CHEMBL4376874, “Discovery of Potent and Selective Epidermal Growth Factor Receptor (EGFR) Bifunctional Small-Molecule Degraders” (J Med Chem, 2020).

Active and inactive are the calls of the source. The calls are words filed in the database; no cut-off is given here. Where only a bound is given, the exact number is not on record here.

Data set [1] concerns Protein cereblon/Epidermal growth factor receptor (Homo sapiens), P00533+Q96SW2 [L858R]. Briefly: Protac activity at CRBN/EGFR L858R mutant in human H3255 cells assessed as induction of EGFR degradation treated 8 hrs post serum starvation measured after 16 hrs by Western blot analysis. It is filed as cell-based.
Data set [2] shares this test system. Description: Protac activity at CRBN/EGFR L858R mutant in human H3255 cells assessed as induction of EGFR degradation at >=50 nM treated 8 hrs post serum starvation measured after 16 hrs by Western blot analysis relative to control. In kind it is cell-based. The procedure, abridged: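 Cultured to 80% confluence in RPMI/1640 with 20% FBS at 37 °C and 5% CO2, then switched to serum-free medium for 8 h. Degraders were added over a concentration range up to 10 μM for 16 h, with gefitinib at 1 μM as reference. Lysates in Laemmli buffer were immunoblotted for EGFR, p-EGFR and p-AKT. DC50 came from band quantification by nonlinear regression (variable slope).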
On the technique in general: Immunoblotting shows a protein as a band on a membrane.

The test system of data set [3] is NCI-H3255. Description: Effect on AKT level in human H3255 cells up to 10 uM treated 8 hrs post serum starvation measured after 16 hrs by Western blot analysis. To be noted: nci-h3255, 16 h. In kind it is ADME, cell-based.
The target of data set [4] is Epidermal growth factor receptor (Homo sapiens, UniProt P00533). Description: Induction of wild-type EGFR degradation in human H1299 cells at up to 10 uM treated 8 hrs post serum starvation measured after 16 hrs by Western blot analysis. It is filed as cell-based.
Chain of Epidermal growth factor receptor (P00533 whole entry): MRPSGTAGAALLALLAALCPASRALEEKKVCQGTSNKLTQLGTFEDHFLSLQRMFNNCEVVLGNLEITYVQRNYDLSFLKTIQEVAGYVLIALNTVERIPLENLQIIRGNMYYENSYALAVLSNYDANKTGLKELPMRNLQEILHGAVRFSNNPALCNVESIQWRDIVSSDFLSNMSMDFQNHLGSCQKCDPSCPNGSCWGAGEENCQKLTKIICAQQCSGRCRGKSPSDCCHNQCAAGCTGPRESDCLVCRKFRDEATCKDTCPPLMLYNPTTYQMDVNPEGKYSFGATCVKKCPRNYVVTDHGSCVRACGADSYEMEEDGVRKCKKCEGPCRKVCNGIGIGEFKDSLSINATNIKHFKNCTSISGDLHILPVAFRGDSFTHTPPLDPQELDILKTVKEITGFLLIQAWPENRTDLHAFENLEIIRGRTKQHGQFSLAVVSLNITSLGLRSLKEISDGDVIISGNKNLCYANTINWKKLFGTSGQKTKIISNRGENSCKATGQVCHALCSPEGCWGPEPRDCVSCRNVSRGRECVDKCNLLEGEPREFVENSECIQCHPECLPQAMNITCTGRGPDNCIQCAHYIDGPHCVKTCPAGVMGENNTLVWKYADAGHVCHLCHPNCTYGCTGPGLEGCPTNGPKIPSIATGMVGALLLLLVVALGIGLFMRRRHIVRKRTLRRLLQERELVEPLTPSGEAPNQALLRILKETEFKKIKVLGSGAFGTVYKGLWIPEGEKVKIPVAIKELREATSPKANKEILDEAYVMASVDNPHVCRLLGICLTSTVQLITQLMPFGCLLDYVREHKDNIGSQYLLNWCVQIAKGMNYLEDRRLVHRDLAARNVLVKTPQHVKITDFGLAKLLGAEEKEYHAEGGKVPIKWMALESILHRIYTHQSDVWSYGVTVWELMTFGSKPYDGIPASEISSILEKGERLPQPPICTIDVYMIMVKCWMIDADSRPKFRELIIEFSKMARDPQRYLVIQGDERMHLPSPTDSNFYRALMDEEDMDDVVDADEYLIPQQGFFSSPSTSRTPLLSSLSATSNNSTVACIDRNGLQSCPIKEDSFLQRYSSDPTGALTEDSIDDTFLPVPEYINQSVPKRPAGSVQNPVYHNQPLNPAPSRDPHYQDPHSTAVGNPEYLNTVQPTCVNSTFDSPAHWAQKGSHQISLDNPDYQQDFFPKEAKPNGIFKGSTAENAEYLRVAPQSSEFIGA
The subject of data set [5] is Protein cereblon/Epidermal growth factor receptor (Homo sapiens), P00533+Q96SW2 [UNDEFINED MUTATION]. Briefly: Protac activity at CRBN/EGFR exon 19 deletion mutant in human HCC827 cells assessed as time required to induce 50% EGFR degradation at 100 nM treated 8 hrs post serum starvation by Western blot analysis. It is filed as cell-based. The procedure, abridged:
(§1)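 After 8 h serum starvation, cells got 100 nM degrader and were collected at serial time points for Western blot of EGFR and downstream signaling.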

Data set [6] relates to Protein cereblon/Epidermal growth factor receptor (Homo sapiens), P00533+Q96SW2 [L858R]. Description: Protac activity at CRBN/EGFR L858R mutant in human H3255 cells assessed as reduction in AKT phosphorylation at 100 nM treated 8 hrs post serum starvation by Western blot analysis. In kind it is cell-based. The following applies: TDE = time-dependent effect. The procedure, abridged: as §1

For data set [7] the test system is unchanged. Description: Protac activity at CRBN/EGFR L858R mutant in human H3255 cells assessed as induction of EGFR degradation at 100 nM measured after 8 hrs in presence of negative control MS154N by Western blot analysis. In kind it is cell-based.
Data set [8] concerns Protein cereblon/Epidermal growth factor receptor (Homo sapiens), P00533+Q96SW2 [UNDEFINED MUTATION]. Briefly: Reversible protac activity at CRBN/EGFR exon 19 deletion mutant in human HCC827 cells assessed as recovery of EGFR phosphorylation at 100 nM preincubated for 12 hrs followed by compound washout and measured after 24 hrs by Western blot analysis. It is filed as cell-based. The procedure, abridged:
(§2)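 Cells were serum-starved 8 h, then given degrader for 12 h. They were washed three times with PBS and harvested at the indicated time points after washout. EGFR, p-EGFR and p-AKT were read by Western blot.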

The subject of data set [9] is Protein cereblon/Epidermal growth factor receptor (Homo sapiens), P00533+Q96SW2 [L858R]. Description: Reversible protac activity at CRBN/EGFR L858R mutant in human H3255 cells assessed as recovery of EGFR phosphorylation at 100 nM preincubated for 12 hrs followed by compound washout and measured up to 48 hrs by Western blot analysis. In kind it is cell-based. The procedure, abridged:
as §2

For data set [10], the system named is NCI-H3255. Description: Antiproliferative activity against human H3255 cells measured after 3 days by CCK8 assay. In kind it is functional, cell-based. The procedure, abridged: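 H3255 cells seeded 4000/well the night before, then exposed to serial dilutions for 3 days. Growth read by Cell Counting Kit-8; three independent experiments. IC50 from nonlinear regression (log inhibitor vs response, variable slope).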
A general note: Tetrazolium assays rely on reduction of a dye to a coloured formazan, in cell work by metabolically active cells.

Chain of Protein cereblon/Epidermal growth factor receptor (Homo sapiens), P00533+Q96SW2 [UNDEFINED MUTATION] (P00533 whole entry, looked up, stated change not applied): as the sequence (P00533 whole entry) above
Chain of Protein cereblon/Epidermal growth factor receptor (Homo sapiens), P00533+Q96SW2 [UNDEFINED MUTATION] (Q96SW2 whole entry, looked up, stated change not applied): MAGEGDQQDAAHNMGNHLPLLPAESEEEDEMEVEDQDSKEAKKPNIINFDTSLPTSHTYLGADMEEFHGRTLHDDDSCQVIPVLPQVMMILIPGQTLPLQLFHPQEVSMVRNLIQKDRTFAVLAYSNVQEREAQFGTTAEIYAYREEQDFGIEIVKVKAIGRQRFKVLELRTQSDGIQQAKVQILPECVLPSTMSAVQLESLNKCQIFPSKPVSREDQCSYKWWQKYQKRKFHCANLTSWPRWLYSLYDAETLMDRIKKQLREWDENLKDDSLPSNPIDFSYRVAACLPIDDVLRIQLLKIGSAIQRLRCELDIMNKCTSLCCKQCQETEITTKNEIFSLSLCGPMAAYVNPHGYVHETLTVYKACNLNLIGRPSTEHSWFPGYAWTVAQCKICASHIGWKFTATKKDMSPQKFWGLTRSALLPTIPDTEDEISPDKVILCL

Turning to `COc1cc2ncnc(Nc3ccc(F)c(Cl)c3)c2cc1OCCCN1CCN(CCC(=O)NCCCCCCCCOc2cccc3c2C(=O)N(C2CCC(=O)NC2=O)C3=O)CC1` (stereo not given), the Activity result in data set [1] was “Dose-dependent effect”; in the data set on NCI-H3255 [3], “Non-Toxic”; in data set [4] it was “Not Active”; in data set [6] it was “Tde”. Besides, the %max in [2] is greater than 95%. In addition, the T1/2 in data set [5] stood at 3.5 h. Further, the result in [7] was inactive. Also, the outcome (in data set [8]; in data set [9]; with NCI-H3255 [10]) was Active.
